# The source made the active and inactive calls. The calls are words filed in the database; no cut-off is given here.
# Key:
# Mus musculus = species on record: Mus musculus; experiment: Antiproliferative activity against mouse AXL-positive Breast cancer cells after 5 days by PrestoBlue assay; assay type: functional
# Outline: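 Cell proliferation: AXL+ cells were exposed to 8-point half-log dilutions (0.03–100 μM). Viability was read with PrestoBlue reagent on day 5.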
# [1] = biological target: T1, Tyrosine-protein kinase receptor TYRO3 (Homo sapiens, UniProt Q06418); experiment: Inhibition of wild-type human partial length TYRO3 (S497 to T814 residues) expressed in bacterial expression system using poly [Glu, Try] 4:1 as substrate in presence of [gamma-33P]ATP
# T1 sequence (Q06418 whole entry): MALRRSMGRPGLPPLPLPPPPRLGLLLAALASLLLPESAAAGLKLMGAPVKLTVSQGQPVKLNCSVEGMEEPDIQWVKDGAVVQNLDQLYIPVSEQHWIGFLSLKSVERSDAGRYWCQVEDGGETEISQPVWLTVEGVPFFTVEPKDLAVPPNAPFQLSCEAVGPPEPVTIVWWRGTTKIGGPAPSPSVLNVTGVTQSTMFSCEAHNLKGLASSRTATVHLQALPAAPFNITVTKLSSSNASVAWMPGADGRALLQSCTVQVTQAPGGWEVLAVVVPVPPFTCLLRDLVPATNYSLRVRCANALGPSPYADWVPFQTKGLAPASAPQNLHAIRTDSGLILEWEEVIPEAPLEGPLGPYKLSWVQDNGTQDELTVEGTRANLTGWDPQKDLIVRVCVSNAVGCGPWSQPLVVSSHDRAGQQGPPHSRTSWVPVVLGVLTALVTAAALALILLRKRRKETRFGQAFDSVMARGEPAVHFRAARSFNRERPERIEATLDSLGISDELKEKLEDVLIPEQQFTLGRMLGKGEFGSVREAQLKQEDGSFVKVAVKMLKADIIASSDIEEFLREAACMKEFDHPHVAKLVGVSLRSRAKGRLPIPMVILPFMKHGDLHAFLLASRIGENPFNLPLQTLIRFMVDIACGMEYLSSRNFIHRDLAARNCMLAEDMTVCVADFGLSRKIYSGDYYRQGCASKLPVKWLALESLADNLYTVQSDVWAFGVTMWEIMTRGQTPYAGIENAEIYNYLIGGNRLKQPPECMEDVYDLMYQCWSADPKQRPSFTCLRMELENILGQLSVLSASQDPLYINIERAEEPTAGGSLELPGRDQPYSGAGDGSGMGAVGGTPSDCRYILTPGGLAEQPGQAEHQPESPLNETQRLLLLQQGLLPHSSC
# Outline: (§1)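 Radiometric assay on recombinant kinase: ³³P incorporation into the kinase substrate was measured and activity was expressed relative to a DMSO control.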
# [2] = biological target: Hepatocyte growth factor receptor (Homo sapiens, UniProt P08581); experiment: Inhibition of wild-type human partial length MET (D1010 to S1367 residues) expressed in bacterial expression system using poly [Glu, Try] 4:1 as substrate in presence of [gamma-33P]ATP; outline: as §1
# Hepatocyte growth factor receptor, sequence (P08581 whole entry, the tested form may be a part): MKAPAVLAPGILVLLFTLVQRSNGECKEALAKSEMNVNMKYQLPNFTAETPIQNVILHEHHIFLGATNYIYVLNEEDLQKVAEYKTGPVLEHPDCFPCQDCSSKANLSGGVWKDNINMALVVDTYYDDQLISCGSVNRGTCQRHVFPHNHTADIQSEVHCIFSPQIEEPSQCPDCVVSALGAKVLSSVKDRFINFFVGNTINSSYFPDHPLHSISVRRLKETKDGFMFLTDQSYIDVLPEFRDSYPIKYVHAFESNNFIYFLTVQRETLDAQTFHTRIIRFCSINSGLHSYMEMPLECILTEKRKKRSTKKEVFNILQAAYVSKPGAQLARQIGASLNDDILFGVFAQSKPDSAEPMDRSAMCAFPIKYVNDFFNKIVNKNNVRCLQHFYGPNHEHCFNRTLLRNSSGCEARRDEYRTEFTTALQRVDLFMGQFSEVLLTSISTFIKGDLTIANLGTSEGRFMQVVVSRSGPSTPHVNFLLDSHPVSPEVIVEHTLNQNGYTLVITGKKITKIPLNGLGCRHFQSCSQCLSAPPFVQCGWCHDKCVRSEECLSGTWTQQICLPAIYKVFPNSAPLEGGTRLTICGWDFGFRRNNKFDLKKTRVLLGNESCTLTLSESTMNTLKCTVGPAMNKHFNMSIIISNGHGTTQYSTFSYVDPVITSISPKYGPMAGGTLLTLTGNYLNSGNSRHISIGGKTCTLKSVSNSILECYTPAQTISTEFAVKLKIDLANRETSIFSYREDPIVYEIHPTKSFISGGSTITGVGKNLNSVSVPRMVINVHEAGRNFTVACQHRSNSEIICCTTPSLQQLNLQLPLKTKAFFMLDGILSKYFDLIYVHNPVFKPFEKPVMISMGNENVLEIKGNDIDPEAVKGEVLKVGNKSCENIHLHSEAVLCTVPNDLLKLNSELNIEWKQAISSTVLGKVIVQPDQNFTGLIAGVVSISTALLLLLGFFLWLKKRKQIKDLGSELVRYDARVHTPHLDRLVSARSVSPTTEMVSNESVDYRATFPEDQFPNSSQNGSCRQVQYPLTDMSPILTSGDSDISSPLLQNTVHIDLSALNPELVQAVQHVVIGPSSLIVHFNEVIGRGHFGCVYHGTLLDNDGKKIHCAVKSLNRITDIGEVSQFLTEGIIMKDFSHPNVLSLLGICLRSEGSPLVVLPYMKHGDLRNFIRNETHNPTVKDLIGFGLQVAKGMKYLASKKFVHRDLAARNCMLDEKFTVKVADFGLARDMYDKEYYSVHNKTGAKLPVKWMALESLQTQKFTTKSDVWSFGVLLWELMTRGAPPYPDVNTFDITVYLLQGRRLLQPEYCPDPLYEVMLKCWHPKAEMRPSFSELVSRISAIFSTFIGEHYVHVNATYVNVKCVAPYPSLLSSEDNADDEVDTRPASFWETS
# [3] = biological target: Serine/threonine-protein kinase mTOR (Homo sapiens, UniProt P42345); experiment: Inhibition of wild-type human partial length MTOR (L1382 to W2549 residues) expressed in mammalian expression system using poly [Glu, Try] 4:1 as substrate in presence of [gamma-33P]ATP; outline: as §1
# [4] = biological target: Mast/stem cell growth factor receptor Kit (Homo sapiens, UniProt P10721); experiment: Inhibition of wild-type human partial length KIT (I571 to D952 residues) expressed in bacterial expression system using poly [Glu, Try] 4:1 as substrate in presence of [gamma-33P]ATP; outline: as §1
# Mast/stem cell growth factor receptor Kit, sequence (P10721 whole entry, the tested form may be a part): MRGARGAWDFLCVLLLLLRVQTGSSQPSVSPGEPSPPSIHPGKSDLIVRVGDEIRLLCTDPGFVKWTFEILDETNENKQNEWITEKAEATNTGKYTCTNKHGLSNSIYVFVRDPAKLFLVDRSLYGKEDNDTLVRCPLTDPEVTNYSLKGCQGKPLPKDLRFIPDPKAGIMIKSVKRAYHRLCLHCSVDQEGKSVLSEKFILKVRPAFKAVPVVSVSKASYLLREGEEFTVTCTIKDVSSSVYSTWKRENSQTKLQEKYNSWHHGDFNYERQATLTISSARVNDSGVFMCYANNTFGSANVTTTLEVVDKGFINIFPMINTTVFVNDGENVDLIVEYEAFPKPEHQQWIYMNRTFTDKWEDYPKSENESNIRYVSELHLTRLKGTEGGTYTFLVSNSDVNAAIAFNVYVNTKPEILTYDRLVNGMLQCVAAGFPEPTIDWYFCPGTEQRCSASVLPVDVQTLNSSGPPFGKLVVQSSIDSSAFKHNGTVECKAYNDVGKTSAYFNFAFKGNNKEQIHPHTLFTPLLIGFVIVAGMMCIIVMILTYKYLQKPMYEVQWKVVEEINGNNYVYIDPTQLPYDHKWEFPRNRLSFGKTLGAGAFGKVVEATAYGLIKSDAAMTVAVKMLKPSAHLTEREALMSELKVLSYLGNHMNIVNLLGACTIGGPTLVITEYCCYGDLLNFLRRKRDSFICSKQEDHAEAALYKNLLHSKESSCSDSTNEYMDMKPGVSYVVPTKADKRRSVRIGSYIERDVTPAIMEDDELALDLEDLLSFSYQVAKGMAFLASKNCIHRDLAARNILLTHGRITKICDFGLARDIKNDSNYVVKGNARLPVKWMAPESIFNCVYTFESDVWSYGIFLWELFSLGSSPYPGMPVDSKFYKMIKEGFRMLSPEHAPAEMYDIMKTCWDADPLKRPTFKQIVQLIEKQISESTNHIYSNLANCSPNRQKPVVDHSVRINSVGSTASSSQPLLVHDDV
# [5] = biological target: Vascular endothelial growth factor receptor 2 (Homo sapiens, UniProt P35968); experiment: Inhibition of wild-type human partial length VEGFR2 (R787 to P1253 residues) expressed in mammalian expression system using poly [Glu, Try] 4:1 as substrate in presence of [gamma-33P]ATP
# Vascular endothelial growth factor receptor 2, sequence (P35968 whole entry, the tested form may be a part): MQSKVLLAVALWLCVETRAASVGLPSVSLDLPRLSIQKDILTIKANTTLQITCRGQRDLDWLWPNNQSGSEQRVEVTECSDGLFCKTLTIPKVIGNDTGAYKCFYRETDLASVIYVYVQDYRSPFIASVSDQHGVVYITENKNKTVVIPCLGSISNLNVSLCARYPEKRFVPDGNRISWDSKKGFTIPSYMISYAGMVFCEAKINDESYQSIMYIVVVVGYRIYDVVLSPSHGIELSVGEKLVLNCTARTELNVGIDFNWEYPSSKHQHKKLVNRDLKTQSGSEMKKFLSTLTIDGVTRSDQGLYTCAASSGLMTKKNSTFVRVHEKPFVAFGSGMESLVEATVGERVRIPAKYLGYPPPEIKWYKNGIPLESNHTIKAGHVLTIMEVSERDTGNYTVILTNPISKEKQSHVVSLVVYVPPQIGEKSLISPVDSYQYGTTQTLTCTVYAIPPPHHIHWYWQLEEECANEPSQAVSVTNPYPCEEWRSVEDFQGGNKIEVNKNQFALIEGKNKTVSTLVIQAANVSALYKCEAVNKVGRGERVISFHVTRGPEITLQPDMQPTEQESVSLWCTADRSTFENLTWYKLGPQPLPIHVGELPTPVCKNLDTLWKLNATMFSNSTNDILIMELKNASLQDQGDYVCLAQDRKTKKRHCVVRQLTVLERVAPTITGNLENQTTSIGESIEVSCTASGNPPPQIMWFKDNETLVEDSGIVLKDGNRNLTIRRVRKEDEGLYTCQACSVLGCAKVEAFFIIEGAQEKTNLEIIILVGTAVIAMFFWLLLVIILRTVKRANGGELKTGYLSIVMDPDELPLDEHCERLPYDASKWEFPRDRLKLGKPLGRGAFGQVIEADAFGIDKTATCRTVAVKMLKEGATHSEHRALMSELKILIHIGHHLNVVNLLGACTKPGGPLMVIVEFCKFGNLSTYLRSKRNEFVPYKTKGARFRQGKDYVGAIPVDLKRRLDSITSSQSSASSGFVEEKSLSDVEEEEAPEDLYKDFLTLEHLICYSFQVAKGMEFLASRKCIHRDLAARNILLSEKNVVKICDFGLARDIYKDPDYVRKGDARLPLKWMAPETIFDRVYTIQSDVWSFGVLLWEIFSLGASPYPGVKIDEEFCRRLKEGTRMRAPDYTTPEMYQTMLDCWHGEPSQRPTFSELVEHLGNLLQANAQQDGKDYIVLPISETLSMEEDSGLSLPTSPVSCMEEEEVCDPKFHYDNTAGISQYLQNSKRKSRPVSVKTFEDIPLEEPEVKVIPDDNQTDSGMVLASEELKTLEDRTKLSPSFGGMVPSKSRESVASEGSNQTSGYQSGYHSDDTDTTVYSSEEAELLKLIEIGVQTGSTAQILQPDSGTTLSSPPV
# [6] = biological target: Proto-oncogene tyrosine-protein kinase Src (Homo sapiens, UniProt P12931); experiment: Inhibition of wild-type human partial length SRC (L240 to L536 residues) expressed in bacterial expression system using poly [Glu, Try] 4:1 as substrate in presence of [gamma-33P]ATP
# Proto-oncogene tyrosine-protein kinase Src, sequence (P12931 2-536 limits assumed): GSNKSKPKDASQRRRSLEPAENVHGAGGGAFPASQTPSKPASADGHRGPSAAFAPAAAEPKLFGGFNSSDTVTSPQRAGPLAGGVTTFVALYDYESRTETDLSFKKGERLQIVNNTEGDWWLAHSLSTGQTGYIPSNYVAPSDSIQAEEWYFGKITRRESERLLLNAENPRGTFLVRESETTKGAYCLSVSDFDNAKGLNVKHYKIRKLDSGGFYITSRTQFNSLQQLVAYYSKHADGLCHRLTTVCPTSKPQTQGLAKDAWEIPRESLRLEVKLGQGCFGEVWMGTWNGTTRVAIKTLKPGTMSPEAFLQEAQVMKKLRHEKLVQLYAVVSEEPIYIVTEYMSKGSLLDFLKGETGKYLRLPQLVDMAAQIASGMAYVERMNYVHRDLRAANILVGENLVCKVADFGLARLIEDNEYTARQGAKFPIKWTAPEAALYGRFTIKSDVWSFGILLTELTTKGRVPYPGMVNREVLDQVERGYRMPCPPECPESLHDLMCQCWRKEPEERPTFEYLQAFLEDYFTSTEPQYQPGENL
# Aurora kinase A = biological target: T2, Aurora kinase A (Homo sapiens, UniProt O14965); experiment: Inhibition of human partial length Aurora A (E122 to K401 residues) expressed in mammalian expression system using poly [Glu, Try] 4:1 as substrate in presence of [gamma-33P]ATP; outline: as §1
# T2 sequence (O14965 whole entry): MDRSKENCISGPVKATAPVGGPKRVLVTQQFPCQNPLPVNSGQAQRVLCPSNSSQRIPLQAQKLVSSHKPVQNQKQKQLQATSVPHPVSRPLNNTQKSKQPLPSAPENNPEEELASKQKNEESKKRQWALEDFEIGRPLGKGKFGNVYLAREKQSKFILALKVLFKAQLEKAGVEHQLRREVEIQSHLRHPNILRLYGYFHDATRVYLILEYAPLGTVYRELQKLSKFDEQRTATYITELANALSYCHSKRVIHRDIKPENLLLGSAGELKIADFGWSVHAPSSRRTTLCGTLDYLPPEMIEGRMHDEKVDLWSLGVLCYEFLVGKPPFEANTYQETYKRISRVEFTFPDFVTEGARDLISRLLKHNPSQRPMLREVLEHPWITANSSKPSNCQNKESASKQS
# [7] = biological target: RAC-alpha serine/threonine-protein kinase (Homo sapiens, UniProt P31749); experiment: Inhibition of AKT (unknown origin) using poly [Glu, Try] 4:1 as substrate in presence of [gamma-33P]ATP; outline: as §1
# RAC-alpha serine/threonine-protein kinase, sequence (P31749 whole entry): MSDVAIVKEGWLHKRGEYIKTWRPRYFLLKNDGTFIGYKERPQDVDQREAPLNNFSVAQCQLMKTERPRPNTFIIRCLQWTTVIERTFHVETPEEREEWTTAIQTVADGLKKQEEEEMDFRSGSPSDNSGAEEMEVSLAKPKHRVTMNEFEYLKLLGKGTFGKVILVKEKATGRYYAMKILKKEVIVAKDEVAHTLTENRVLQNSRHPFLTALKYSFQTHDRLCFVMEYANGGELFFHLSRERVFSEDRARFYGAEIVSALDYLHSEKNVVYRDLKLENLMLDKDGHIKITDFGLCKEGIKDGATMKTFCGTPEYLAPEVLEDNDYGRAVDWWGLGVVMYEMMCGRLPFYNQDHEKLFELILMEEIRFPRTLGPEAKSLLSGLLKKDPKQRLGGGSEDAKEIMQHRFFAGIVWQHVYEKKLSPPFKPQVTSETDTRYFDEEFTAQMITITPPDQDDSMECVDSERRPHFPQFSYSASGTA
Compound,Activity (Mus musculus),further results
CNc1ncc2c(-c3ccc(N4CCNCC4)nc3)nn(Cc3cn(-c4ccccc4)nn3)c2n1,inactive,
CNc1ncc2c(-c3ccc(N4CCNCC4)nc3)nn(Cc3cn(C4CCCCC4O)nn3)c2n1 (stereo unspecified),inactive,
CNc1ncc2c(-c3ccc(N4CCNCC4)nc3)nn(Cc3cn(-c4ccc(Cl)cc4)nn3)c2n1,inactive,
CNc1ncc2c(-c3ccc(N4CCNCC4)nc3)nn(Cc3cn(Cc4ccccc4)nn3)c2n1,Active,IC50 [1]: > 10 µM; IC50 [2]: > 10 µM; IC50 [3]: > 10 µM; IC50 [4]: > 10 µM; IC50 [5]: > 10 µM; IC50 [6]: 1 µM; IC50 (Aurora kinase A): 1.8 µM; IC50 [7]: > 10 µM
CNc1ncc2c(-c3ccc(N4CCNCC4)nc3)nn(Cc3cn(-c4ccc(OC)cc4)nn3)c2n1,inactive,
CNc1ncc2c(-c3ccc(N4CCNCC4)nc3)nn(Cc3cn(C4CCCC4O)nn3)c2n1 (stereo unspecified),inactive,
CNc1ccc(-c2nn(Cc3cn(Cc4ccccc4)nn3)c3nc(NC)ncc23)cn1,inactive,
CNc1ncc2c(-c3cnc4[nH]ccc4c3)nn(Cc3cn(Cc4ccccc4)nn3)c2n1,inactive,
